In the library only some 2.1% were active in any assay of this set; here they are far more common.
Runt-SMMHC FRET: inhibitors of RUNX1 Runt–CBFb-SMMHC binding, primary screen, biochemical, FRET, Cerulean-Runt, Venus-CBFb-SMMHC, uHTS | AID 1434, 2008 | Cerulean-Runt/Venus-CBFb-SMMHC FRET ratio 530/480, 1 h | inhibition, % at 20 µM | 220,000 tested, 0.74% active | Runt-related transcription factor 1 (Homo sapiens) + Core-binding factor subunit beta …;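 active = mean inhibition across duplicate retests at 20 µM reaching about 50%, limit read from the data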;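 also: 0% = DMSO wells and 100% = wells with excess untagged CBFb-SMMHC; inhibitors lower the FRET ratio by blocking Runt binding to CBFb-SMMHC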
Target sequence (Q01196 whole entry, looked up): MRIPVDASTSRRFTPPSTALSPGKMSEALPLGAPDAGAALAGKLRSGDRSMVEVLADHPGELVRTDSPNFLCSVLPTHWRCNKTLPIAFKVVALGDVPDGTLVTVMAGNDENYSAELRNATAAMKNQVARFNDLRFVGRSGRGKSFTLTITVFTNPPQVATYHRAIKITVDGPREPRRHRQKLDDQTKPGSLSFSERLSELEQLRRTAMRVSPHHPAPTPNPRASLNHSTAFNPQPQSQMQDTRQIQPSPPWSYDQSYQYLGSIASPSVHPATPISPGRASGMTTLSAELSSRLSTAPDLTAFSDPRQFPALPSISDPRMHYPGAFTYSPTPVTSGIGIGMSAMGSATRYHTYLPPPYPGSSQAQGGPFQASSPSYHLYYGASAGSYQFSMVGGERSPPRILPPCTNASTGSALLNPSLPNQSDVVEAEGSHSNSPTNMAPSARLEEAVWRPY
Target sequence (Q13951 whole entry, looked up): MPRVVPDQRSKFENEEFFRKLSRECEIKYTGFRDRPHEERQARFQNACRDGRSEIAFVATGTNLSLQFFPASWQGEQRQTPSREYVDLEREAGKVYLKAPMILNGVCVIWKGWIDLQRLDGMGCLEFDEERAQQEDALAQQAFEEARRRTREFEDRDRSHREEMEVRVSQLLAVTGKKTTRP
RanGTP-Imp inh: inhibitors of RanGTP-importin-beta interaction, primary screen, biochemical, FRET, CFP-Ran, YFP-importin-beta, homogeneous; AID 2216, 2009; inhibition, % (concentration not given with the values); cell-free CFP-Ran/YFP-importin-beta FRET ratio; 300,000 tested, 1.1% active;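 active = more than half of the replicate wells show a fall in the fluorescence ratio signal beyond about 16%, limit read from the data, passing the limit was not always enough; inconclusive = exactly half of the replicate wells pass the set limit; inactive = fewer than half of replicates pass the limit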;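 also: 0% = DMSO wells and 100% = Ran loaded with GDP instead of GTP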
Runt-CBFb FRET: inhibitors of RUNX1 Runt–CBFb binding, primary screen, biochemical, FRET, Cerulean-Runt, Venus-CBFb, uHTS | Runt-related transcription factor 1 (Homo sapiens) + Core-binding factor subunit beta … | AID 1496, 2009 | inhibition, % at 20 µM | Cerulean-Runt/Venus-CBFb FRET ratio 530/480, 1 h | 220,000 tested, 0.46% active;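 active = inhibition over about 50% at 20 µM in the single-dose screen, limit read from the data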;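 also: 0% = DMSO wells and 100% = excess unlabeled CBFb competitor control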
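Assay system: Cerulean-Runt domain fusion protein, energy donor; Signal: fluorescence energy transfer, 422 nm excitation, 530/480 nm emission; Timing: 1 h compound exposure, room temperature; Control set: unlabeled CBFb; Medium: Tris buffer pH 7.5 with salts and BSA; Compound: single test concentration of 20 µM, 1% DMSO final; Probe or stimulus: Venus-CBFb 100 nM.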
Calpain2 inh: inhibitors of pig calpain II, primary screen, biochemical, fluorogenic peptide substrate, 1536-well. purified calpain II, 30 min. inhibition, % at 16 µM. 220,000 tested, 0.37% active. AID 1236, 2008;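 active = inhibition above about 50%, limit read from the data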
FAS TE block: FAS thioesterase domain inhibitors, primary screen, biochemical, fluorescence intensity, uHTS; inhibition, % at 15 µM; recombinant FAS-TE, OMFH fluorogenic substrate, fluorescence endpoint; Fatty acid synthase (Homo sapiens), P49327; 360,000 tested, 0.67% active;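 active = compounds whose normalised, plate-corrected inhibition of enzyme fluorescence in the single-dose primary screen is 50% or more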;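 also: 0% = DMSO with enzyme and 100% = substrate without enzyme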
Starred values were filed as active, the others as inactive; i = inactive; ? = inconclusive; . = not tested or not shown.

SMILES	Runt-SMMHC FRET	RanGTP-Imp inh	Runt-CBFb FRET	Calpain2 inh	FAS TE block
CCCCCN(C(=O)CCC(=O)OCC(=O)NCc1cccc(OC)c1)c1c(N)n(CCCC)c(=O)[nH]c1=O	.	?	.	.	-3.9
CCNC1=C(Cl)C(=O)c2ccccc2C1=O	-2.9	-3.3	2.2	50.2*	-1.6
Cc1csc(NC(=O)c2cc3c(s2)-c2ccccc2OC3)n1	-11.8	49.4*	2.0	-307.0	-4.9
C/C(=C\C(=O)c1ncc(C(F)(F)F)cc1Cl)N(C)C	2.3	0.7	-0.5	17.3	-1.5
C[C@@H]1CN([C@H](C)CO)C(=O)CCCn2nncc2CO[C@H]1CN(C)C(=O)NC1CCCCC1	.	.	.	.	-4.7
COc1cccc(CN2CCNC(=O)C2CC(=O)N(C)C2CCCCC2)c1OC (centres undefined)	.	1.2	.	.	-6.1
c1ccc(Oc2ccc(-c3ccnc4nc(N5CCOCC5)nn34)cc2)cc1	-1.5	-2.0	-2.8	i	17.2
Cc1ccc(OCC(=O)NNC(=O)C(C)Sc2ncnc3sc(C)c(C)c23)cc1 (centres undefined)	1.5	0.6	0.3	91.0*	13.8
O=S(=O)(NCC(c1ccco1)N1CCc2ccccc2C1)c1ccc(Br)cc1 (centres undefined)	.	-2.7	.	.	24.8
CCCCN(C)CC(O)Cn1cc(/C=C/C(=O)c2ccc(OCC)cc2)c2ccccc21 (centres undefined)	.	24.7*	.	.	.
O=C(Nc1ccc(N2CCOCC2)cc1)Nc1ccc2nc(-c3ccco3)c(-c3ccco3)nc2c1	11.0	25.7*	11.6	-273.0	11.1
CCOC(=O)c1cc(-c2csc(N/N=C/c3ccccc3Cl)n2)on1	15.8	42.4*	7.3	-13.1	3.4
CCCCCCCCN1[C@@H](CC(=O)O)c2cc(C(F)(F)F)ccc2S1(=O)=O	.	0.0	.	.	6.3
COc1ccc(NS(=O)(=O)c2cc(NS(=O)(=O)c3cc(C(=O)O)ccc3OC)ccc2C)cc1	.	.	.	.	-6.8
COCCCNC(=O)c1c(N)n(-c2cccc(S(N)(=O)=O)c2)c2nc3ccccc3nc12	61.6*	104.1*	91.5*	i	3.2
COc1ccccc1-n1cnc2c(c1=O)c1nc3ccccc3nc1n2-c1ccc(C)cc1	-93.0	-3.4	-12.3	-143.6	46.0
CCCCNC(=S)N/N=C/c1ccccc1F	0.8	2.3	0.6	72.0*	3.7
Cn1c2ccccc2c(=O)c2cc(C#Cc3ccccn3)ccc21	.	147.1*	.	.	8.6
N#Cc1c(N)n(-c2cccc(C(=O)O)c2)c2nc3ccccc3nc12	81.7*	?	99.3*	-343.4	-20.1
CCOc1ccc(C=NNC(=O)c2ccc(-n3cnnn3)cc2)cc1	.	.	.	.	-10.1
CCN1C(=O)c2cccc3c(S(=O)(=O)NCc4cccnc4)ccc1c23	57.2*	23.4*	-23.0	-472.6	1.5
O=C(NCc1ccccc1)c1cc2ccc(O)cc2oc1=O	.	186.4*	.	.	-4.7
CC(=O)N=c1c(C#N)cc2c(=O)n3cccc(C)c3nc2n1Cc1ccco1	88.1*	80.3*	9.6	-101.1	5.9
CCC1(CC)NC(=O)N(CC(=O)OC(C)C(=O)Nc2ccccc2OC)C1=O (centres undefined)	.	-0.7	.	.	-4.4
O=C(/C=C/c1ccc([N+](=O)[O-])cc1)NCCSc1ccccc1	-7.9	-2.0	0.5	56.6*	22.4
SMILES	Runt-SMMHC FRET	RanGTP-Imp inh	Runt-CBFb FRET	Calpain2 inh	FAS TE block
COc1ccccc1OCC(=O)N1CCCC(Nc2ccc(F)c(F)c2)C1 (centres undefined)	.	2.7	.	.	-3.3
CCOC(=O)[C@@H]1[C@H]2COc3cc(OC)ccc3[C@H]2N2C(=O)N(c3cccc(F)c3)C(=O)[C@]12C	.	.	.	.	21.8
Cc1cc(C)cc(N=Cc2c(O)c3ccccc3oc2=O)c1	87.0*	-4.8	3.4	i	2.5
CC(Sc1nnnn1C)C(=O)Nc1nc(-c2ccc(F)c(F)c2)cs1 (centres undefined)	.	.	.	.	17.1
O=C(NC1CCC(NC(=O)C(F)(F)C(F)F)CC1)C(F)(F)C(F)F (centres undefined)	-5.0	-1.9	-0.6	-17.5	-8.6
N#CC1=C(N)Oc2cc(N)ccc2C1C1CCCCC1 (centres undefined)	81.6*	96.6*	50.5*	-10.7	4.5
O=C(NC(Cc1ccccc1)C(=O)Oc1ccc2c(C(F)(F)F)cc(=O)oc2c1)OCc1ccccc1 (centres undefined)	81.1*	36.9*	2.9	-445.5	22.7
CN1CCN2c3ccccc3CC(C#N)(C#N)C2C1 (centres undefined)	.	.	.	.	-3.7
COc1cc(C2=NOC(C(=O)Nc3cc(C)on3)C2)cc(OC)c1OC (centres undefined)	-1.6	19.7*	8.8	1.9	-7.4
Cc1cc2c(C)cc(=O)oc2c2c1NCCC2	60.5*	10.2	17.4	i	-4.4
COc1cc(C(=O)NCCNc2nc3c(C)c(C)ccc3cc2C#N)cc(OC)c1OC	.	2.2	.	.	-2.3
N/C(CN1CCCCC1)=N\S(=O)(=O)c1cc(Cl)cc(Cl)c1	-0.8	4.0	-3.2	-49.9	1.1
COc1ccc(NC(=O)CN2CCN(c3nc(-c4cccc(OC)c4)cs3)CC2)cc1	4.5	-0.8	-1.9	11.1	17.9
CC(C)=CC1C(C(=O)Nc2ccc(Br)cn2)C1(C)C (centres undefined)	2.0	-0.7	0.4	52.6*	13.7
COc1ccc(NC(=O)CNc2cccc(S(=O)(=O)N3CCCCCC3)c2)c([N+](=O)[O-])c1	.	.	.	.	24.7
COc1ccccc1C(=O)Nc1ccnn1C1CCN(C(C)CSC)CC1 (centres undefined)	.	22.6*	.	.	-7.5
CC(Oc1ccccc1)C(=O)N1CCC2(CC1)Oc1ccc(Cl)cc1C(=O)C21CC(c2ccccc2)=NO1 (centres undefined)	.	0.7	.	.	.
Nc1nc2ccccc2cc1C(=O)NCc1ccc(Cl)cc1Cl	.	.	.	.	8.1
COC(=O)C(Nc1ccccc1Cl)(c1cc(C)c(O)c(C)c1)C(F)(F)F (centres undefined)	1.3	-0.2	-0.1	51.5*	29.9
CN(CCc1ccccc1)C(=O)c1ccc(NC(=O)Cc2ccc(NC(=O)C3CCCN(C(=O)C4CC4)C3)cc2)cc1 (centres undefined)	.	.	.	.	-7.9
CCCCS(=O)(=O)N1C2=NC(C(=O)OC)=C(C(=O)OC)[C@@H]3N(C)c4ccc(OC)cc4[C@]23C[C@H]1C(=O)OC	-1.9	4.1	-1.0	6.3	4.0

Source: PubChem (several laboratories)
